Source: ChEMBL document CHEMBL1131331, “Structure-activity studies on anticonvulsant sugar sulfamates related to topiramate. Enhanced potency with cyclic sulfate derivatives” (J Med Chem, 1998)

Experiments:
Format in all cases: functional
Mus musculus [1] = assay: Activity against maximal electroshock seizures in mice, 4 hr following oral administration of 75 mg/kg
Method in brief: (§1)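 Mouse maximal electroshock seizure test. An electric shock is applied through corneal electrodes, and block of the hind-limb tonic-extensor seizure is scored. Compounds are given orally, usually to 10 mice per group, and tested 4 h after dosing. The result is reported as percent of dosed animals protected at the stated dose.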

Mus musculus [2] = assay: Activity against maximal electroshock seizures in mice, 4 hr following oral administration of 300 mg/kg of compound; method in brief: as §1
Mus musculus [3] = assay: Activity against maximal electroshock seizures in mice, 4 hr following oral administration of 35 mg/kg of compound; method in brief: as §1
Mus musculus [4] = assay: Effective dose against maximal electroshock seizures in mice, at 4 hr following oral administration of 10 mg/kg of compound
Mus musculus [5] = assay: Inhibition of maximal electroshock seizures in mice, 4 hr following 10 mg/kg p.o. administration.; details: route oral; method in brief: as §1
Mus musculus [6] = assay: Activity against maximal electroshock seizures in mice, 4 hr following oral administration of 75 mg/kg of compound; method in brief: as §1

Structure (SMILES)	Block (Mus musculus [1]) [%]	also measured
CB1O[C@@H]2[C@@H](CO[C@@]3(COS(N)(=O)=O)OC(C)(C)O[C@@H]23)O1	0	Block (Mus musculus [2]): 50%
CCC(OS(N)(=O)=O)[C@@]12OC[C@H]3OC(C)(C)O[C@H]3[C@@H]1OC(C)(C)O2 (stereo partly specified)	0	
CC1(C)O[C@@H]2[C@@H](CO[C@@]3(CCCOS(N)(=O)=O)OC(C)(C)O[C@@H]23)O1	0	
COC1(OC)O[C@@H]2[C@@H](CO[C@@]3(COS(N)(=O)=O)OC(C)(C)O[C@@H]23)O1	0	
CCO[C@@H]1[C@H](OCC)CO[C@@]2(COS(N)(=O)=O)OC(C)(C)O[C@@H]12	0	Block (Mus musculus [2]): 40%
CC1(C)C[C@H]2[C@@H]3OC(C)(C)O[C@@H]3CC[C@@]2(COS(N)(=O)=O)C1	0	
CC1(C)O[C@H]2[C@@H]3OC(C(F)(F)F)(C(F)(F)F)O[C@@H]3CO[C@@]2(COS(N)(=O)=O)O1	40	
CC[C@@]1(C)O[C@@H]2[C@@H](CO[C@@]3(COS(N)(=O)=O)OC(C)(C)O[C@@H]23)O1	90	
CCNS(=O)(=O)OC[C@@]12OC[C@H]3OC(C)(C)O[C@H]3[C@@H]1OC(C)(C)O2	90	Block (Mus musculus [3]): 0%
CC1(C)O[C@H]2[C@@H]3OS(=O)(=O)O[C@@H]3CO[C@@]2(COC(N)=O)O1	0	
NS(=O)(=O)OC[C@@]12CCC=C[C@@H]1CCC2	0	
CC1(C)O[C@H]2[C@@H]3OS(=O)(=O)O[C@@H]3CO[C@@]2(COS(=O)(=O)N2CCCCC2)O1	0	
CN(C[C@@]12OC[C@H]3OC(C)(C)O[C@H]3[C@@H]1OC(C)(C)O2)S(N)(=O)=O	0	
NS(=O)(=O)OC[C@]12CCC[C@H]1[C@@H]1C[C@@H]1CC2	0	
CC1(C)O[C@H]2[C@@H]3OS(=O)O[C@@H]3CO[C@@]2(COS(N)(=O)=O)O1 (stereo partly specified)		ED50 (Mus musculus [4]): 5.7 mg/kg
CO[C@@H]1[C@H](OC)CO[C@@]2(COS(N)(=O)=O)OC(C)(C)O[C@@H]12	0	
NS(=O)(=O)OC[C@@]12OC[C@H]3OC4(CCCCC4)O[C@H]3[C@@H]1OC1(CCCCC1)O2	0	
CC1(C)O[C@H]2[C@H](Br)[C@@H](Br)CO[C@@]2(COS(N)(=O)=O)O1	100	Block (Mus musculus [5]): 0%; ED50 (Mus musculus [4]): 21 mg/kg
CC1(C)O[C@H]2[C@@H]3OC(=O)O[C@@H]3CO[C@@]2(COS(N)(=O)=O)O1	0	Block (Mus musculus [2]): 70%

Structure (SMILES)	Block (Mus musculus [1]) [%]	also measured
CCC1(CC)O[C@H]2[C@@H]3OS(=O)(=O)O[C@@H]3CO[C@@]2(COS(N)(=O)=O)O1		Block (Mus musculus [6]): 100%; Block (Mus musculus [5]): 0%
CC1(C)O[C@H]2[C@@H]3OB(c4ccccc4)O[C@@H]3CO[C@@]2(COS(N)(=O)=O)O1	0	
CC1(C)O[C@H]2CCCO[C@@]2(COS(N)(=O)=O)O1	0	Block (Mus musculus [2]): 100%
CC1(C)O[C@@H]2[C@@H](CO[C@@]3(CCS(N)(=O)=O)OC(C)(C)O[C@@H]23)O1	0	
COc1ccc(NS(=O)(=O)OC[C@@]23OC[C@H]4OS(=O)(=O)O[C@H]4[C@@H]2OC(C)(C)O3)cc1	0	
CC1(C)O[C@H]2[C@@H]3OS(=O)(=O)O[C@@H]3CO[C@@]2(COS(=O)(=O)n2ccnc2)O1		Block (Mus musculus [6]): 100%; Block (Mus musculus [5]): 0%
CSC(=O)O[C@H]1CO[C@@]2(COS(N)(=O)=O)OC(C)(C)O[C@H]2[C@@H]1I	90	Block (Mus musculus [5]): 0%; ED50 (Mus musculus [4]): 30 mg/kg
CC1(C)O[C@@H]2[C@@H](CO[C@@]3(COS(=O)(=O)NCc4ccccc4)OC(C)(C)O[C@@H]23)O1	0	
CC1(C)O[C@@H]2[C@@H](CO[C@@]3(CNS(N)(=O)=O)OC(C)(C)O[C@@H]23)O1	0	
CC(OS(N)(=O)=O)[C@@]12OC[C@H]3OC(C)(C)O[C@H]3[C@@H]1OC(C)(C)O2 (stereo partly specified)	0	
CC(=O)NS(=O)(=O)OC[C@@]12OC[C@H]3OC(C)(C)O[C@H]3[C@@H]1OC(C)(C)O2	30	
CC1(C)O[C@H]2[C@@H]3OCCO[C@@H]3CO[C@@]2(COS(N)(=O)=O)O1	0	
CC1(C)O[C@H]2[C@@H]3O[C@H](C(C)(C)C)O[C@@H]3CO[C@@]2(COS(N)(=O)=O)O1	0	
CC1(C)O[C@@H]2[C@@H](CC[C@@]3(COS(N)(=O)=O)CCC[C@@H]23)O1	0	
CC1(C)O[C@@H]2[C@@H](CO[C@@]3(COS(C)(=O)=O)OC(C)(C)O[C@@H]23)O1	0	
Cc1ccc(S(=O)(=O)/N=S2\O[C@@H]3[C@@H](CO[C@@]4(COS(N)(=O)=O)OC(C)(C)O[C@@H]34)O2)cc1 (stereo partly specified)	0	Block (Mus musculus [2]): 75%
NS(=O)(=O)OC[C@@]12OC[C@H]3O[C@@H](c4ccccc4)O[C@H]3[C@@H]1O[C@H](c1ccccc1)O2	0	
CC1(C)O[C@H]2[C@@H]3O[C@@H]3CO[C@@]2(COS(N)(=O)=O)O1	30	
Cc1ccc(S(=O)(=O)N=S2(=O)O[C@@H]3[C@@H](CO[C@@]4(COS(N)(=O)=O)OC(C)(C)O[C@@H]34)O2)cc1 (stereo partly specified)		Block (Mus musculus [2]): 80%

Structure (SMILES)	Block (Mus musculus [1]) [%]	also measured
CC1(C)O[C@H]2[C@@H]3OC4(CCCC4)O[C@@H]3CO[C@@]2(COS(N)(=O)=O)O1	0	
CCCCNS(=O)(=O)OC[C@@]12OC[C@H]3OC(C)(C)O[C@H]3[C@@H]1OC(C)(C)O2	80	Block (Mus musculus [5]): 0%
CC1(C)O[C@H]2[C@@H]3O[C@](C)(C(C)(C)C)O[C@@H]3CO[C@@]2(COS(N)(=O)=O)O1	0	
C[C@@H]1O[C@@H]2[C@@H](CO[C@@]3(COS(N)(=O)=O)OC(C)(C)O[C@@H]23)O1	100	Block (Mus musculus [5]): 0%
NS(=O)(=O)OC[C@@]12CCCC[C@@H]1CCC2	0	
CC1(C)O[C@H]2[C@@H]3OC(=S)O[C@@H]3CO[C@@]2(COS(N)(=O)=O)O1	12.5	
C[C@H]1O[C@@H]2[C@@H](CO[C@@]3(COS(N)(=O)=O)OC(C)(C)O[C@@H]23)O1	0	
CC1(C)O[C@H]2[C@@H]3OS(=O)(=O)O[C@@H]3CO[C@@]2(COS(=O)(=O)N=[N+]=[N-])O1		Block (Mus musculus [5]): 0%; Block (Mus musculus [3]): 100%
CC1(C)O[C@H]2[C@@H]3OCO[C@@H]3CO[C@@]2(COS(N)(=O)=O)O1	0	
NS(=O)(=O)OC[C@@]12OC[C@H]3OS(=O)(=O)O[C@H]3[C@@H]1OC1(CCCCC1)O2	0	Block (Mus musculus [2]): 10%
CC1(C)O[C@H]2C=CCO[C@@]2(COS(N)(=O)=O)O1		Block (Mus musculus [2]): 0%
CC1(C)O[C@H]2[C@H]3C(CO[C@@]2(COS(N)(=O)=O)O1)C3(Cl)Cl (stereo partly specified)	0	
CCO[C@@H]1O[C@@H]2[C@@H](CO[C@@]3(COS(N)(=O)=O)OC(C)(C)O[C@@H]23)O1	0	
CC1(C)O[C@H]2[C@@H]3OS(=O)(=O)O[C@@H]3CO[C@@]2(COS(=O)(=O)N2CCN(Cc3ccccc3)CC2)O1	0	
NS(=O)(=O)OC[C@]12CCC[C@H]1[C@@H]1OS(=O)(=O)O[C@@H]1CC2	0	
CC[C@H]1O[C@@H]2[C@@H](CO[C@@]3(COS(N)(=O)=O)OC(C)(C)O[C@@H]23)O1	90	Block (Mus musculus [3]): 10%
CCC1(CC)O[C@@H]2[C@@H](CO[C@@]3(COS(N)(=O)=O)OC(CC)(CC)O[C@@H]23)O1	0	Block (Mus musculus [2]): 70%
CC1(C)O[C@@H]2[C@@H](CO[C@@]3(CCOS(N)(=O)=O)OC(C)(C)O[C@@H]23)O1	0	
CC1(C)O[C@H]2[C@@H]3O[C@H](c4ccccc4)O[C@@H]3CO[C@@]2(COS(N)(=O)=O)O1	20	Block (Mus musculus [3]): 0%
